# Article PMC5615865 (Research in Pharmaceutical Sciences, 2017)
# How the values were obtained:
# Jack bean urease = Jack bean urease (Canavalia ensiformis, UniProt P07374); assay: Urease inhibitory assay; type: biochemical; conditions: urea 25 mM, pH 7.4, 37°C, triplicate
# Method in brief: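 Enzyme solution (2 mg/mL stock) was mixed with urea and test compound at various concentrations in 100 mM sodium phosphate, pH 7.4, then incubated 30 min at 37°C. An aliquot was taken into phenol–nitroprusside and alkaline hypochlorite–NaOH reagents and incubated a further 30 min at 37°C, and A625 was read. % inhibition was calculated against the solvent-plus-enzyme control, and IC50 was fitted. Run in triplicate with a hydroxyurea standard.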
# [1] = no reference given; cited from earlier work
# Jack bean urease, sequence (P07374 whole entry, looked up): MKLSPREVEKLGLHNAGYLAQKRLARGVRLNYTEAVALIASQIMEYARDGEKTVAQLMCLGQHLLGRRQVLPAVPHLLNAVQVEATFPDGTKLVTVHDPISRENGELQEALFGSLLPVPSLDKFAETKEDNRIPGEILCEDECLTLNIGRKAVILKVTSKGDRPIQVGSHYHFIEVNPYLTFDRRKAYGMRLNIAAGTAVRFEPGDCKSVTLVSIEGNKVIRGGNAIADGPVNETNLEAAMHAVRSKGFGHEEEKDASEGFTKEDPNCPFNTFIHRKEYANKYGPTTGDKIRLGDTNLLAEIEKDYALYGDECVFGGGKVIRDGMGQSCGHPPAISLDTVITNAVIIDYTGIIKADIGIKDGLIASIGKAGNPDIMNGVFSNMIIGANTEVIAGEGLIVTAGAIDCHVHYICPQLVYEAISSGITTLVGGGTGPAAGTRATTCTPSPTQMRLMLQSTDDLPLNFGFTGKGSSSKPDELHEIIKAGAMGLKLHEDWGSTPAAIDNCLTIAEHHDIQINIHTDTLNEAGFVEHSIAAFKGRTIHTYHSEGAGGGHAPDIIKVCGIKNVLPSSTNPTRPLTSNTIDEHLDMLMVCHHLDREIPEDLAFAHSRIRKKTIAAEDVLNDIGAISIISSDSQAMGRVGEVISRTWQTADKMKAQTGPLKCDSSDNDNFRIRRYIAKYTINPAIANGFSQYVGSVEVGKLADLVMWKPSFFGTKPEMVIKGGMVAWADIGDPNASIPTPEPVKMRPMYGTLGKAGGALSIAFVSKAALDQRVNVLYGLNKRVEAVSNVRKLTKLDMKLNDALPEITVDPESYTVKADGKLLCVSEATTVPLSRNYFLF
Structure (SMILES),IC50 (Jack bean urease) [µM],pKa [1]
NC(=O)NO [hydroxyurea],100,–
COC(=O)CC(C)=O [methyl acetoacetate],–,11.0
